The results in this text go back to ChEMBL document CHEMBL1149691, “Identification of a novel class of selective Tpl2 kinase inhibitors: 4-Alkylamino-[1,7]naphthyridine-3-carbonitriles” (Bioorg Med Chem, 2007).

The nature of series [1]: Inhibition of Tpl2 kinase assessed as MEK phosphorylation by ELISA. Set-up: species or system Homo sapiens. The method, boiled down:
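Tpl2 (0.4 nM) incubated with 35 nM GST-MEK1 substrate and 50 µM ATP in pH 7.2 Mops buffer with MgCl2, DTT, β-glycerophosphate, EGTA and orthovanadate, 1 h at 30 °C, 1% DMSO final; stopped with EDTA. GST-MEK1 captured on anti-GST plates, phospho-Ser217/221 detected by anti-phospho-MEK1 and Eu-labelled secondary (DELFIA); IC50 by curve fitting.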

The target of series [2] is Epidermal growth factor receptor (Homo sapiens, UniProt P00533). The series is described as follows: Inhibition of EGFR kinase autophosphorylation in A431 cells.
Series [3] relates to Monocyte. The series is described as follows: Inhibition of LPS-induced TNFalpha production in human monocytes. Type of series: functional, cell-based. The method, boiled down: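 Monocytes enriched from buffy coat by antibody-cocktail negative selection and two Histopaque-1077 separations, plated at 800,000 cells/well in RPMI/0.5% FBS at 37 °C/5% CO2. Compounds in DMSO added 30 min before LPS at 10 ng/mL, ~3 h incubation; supernatant TNF-α by ELISA or electrochemiluminescence.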

For series [4], the system named is Blood. The series is described as follows: Inhibition of LPS-induced TNFalpha production in human blood. The class given is functional, tissue-based. The method in brief: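 Heparinized blood from healthy male volunteers diluted 1–5 in RPMI/3% FCS at 37 °C; compounds (in DMSO, 1.0% final) added 30 min before LPS at 10 ng/mL, ~3 h incubation. Plasma TNF-α measured by ELISA or electrochemiluminescence.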

For series [5], the system named is Mus musculus. The series is described as follows: Inhibition of LPS-induced TNFalpha production in C57B1/6 mouse at 10 mg/kg, ip. The class given is functional. The conditions noted are these: C57B1/6, ip, route intraperitoneal. The method in brief: (§1)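 Female C57Bl/6 mice, 8–10 weeks old; compound (10 or 25 mg/kg) or vehicle given ip, then 1 h later LPS plus D-galactosamine in PBS ip (2 and […] final). Mice euthanized with CO2 1.5 h after challenge and bled by cardiac puncture; serum TNF-α compared with vehicle.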

A short description of series [6]: Clearance in Sprague-Dawley rat. The class given is ADME, organism-based. The conditions noted are these: in vivo.
The nature of series [7]: Bioavailability in Sprague-Dawley rat. The class given is ADME, organism-based. To be noted: in vivo.
A short description of series [8]: Inhibition of MEK. Details: species or system Homo sapiens.
Series [9] addresses T1, Proto-oncogene tyrosine-protein kinase Src (Homo sapiens, UniProt P12931). The experiment in a line: Inhibition of Src kinase.
The species named for series [10] is Homo sapiens. The experiment in a line: Inhibition of CAMK2 at 40 uM.
For series [11], the target named is MAP kinase-activated protein kinase 2 (Homo sapiens) (UniProt P49137). The experiment in a line: Inhibition of MK2 at 40 uM.
A short description of series [12]: Inhibition of PKA. Set-up: species or system Homo sapiens.
The target of series [13] is Protein kinase C (PKC). The series is described as follows: Inhibition of PKC. Details: species or system Homo sapiens.
Series [14] can be described thus: Inhibition of S6 kinase. Details: species or system Homo sapiens.
Series [15] addresses T2, MAP kinase p38 (Homo sapiens, UniProt O15264+Q15759+Q16539+P53778). The experiment in a line: Inhibition of P-p38 kinase in human monocytes at 40 uM. Type of series: cell-based.
Series [16] deals with Mus musculus. The series is described as follows: Inhibition of LPS-induced TNFalpha production in C57B1/6 mouse at 25 mg/kg, ip. The class given is functional. To be noted: C57B1/6, ip, route intraperitoneal. The method, boiled down: as §1
The target in series [17] is T2, MAP kinase p38. The experiment in a line: Inhibition of p38 kinase. Type of series: protein assay.
Series [18] has as its target T1, Proto-oncogene tyrosine-protein kinase Src. The experiment in a line: Inhibition of Src kinase at 40 uM.
In series [19] the target is T2, MAP kinase p38. The experiment in a line: Inhibition of P-p38 kinase in human monocytes. The class given is cell-based.

pIC50: −log10 of the molar value. The source made the active and inactive calls. The calls are words filed in the database; no cut-off is given here.

Chain of Epidermal growth factor receptor (P00533 whole entry): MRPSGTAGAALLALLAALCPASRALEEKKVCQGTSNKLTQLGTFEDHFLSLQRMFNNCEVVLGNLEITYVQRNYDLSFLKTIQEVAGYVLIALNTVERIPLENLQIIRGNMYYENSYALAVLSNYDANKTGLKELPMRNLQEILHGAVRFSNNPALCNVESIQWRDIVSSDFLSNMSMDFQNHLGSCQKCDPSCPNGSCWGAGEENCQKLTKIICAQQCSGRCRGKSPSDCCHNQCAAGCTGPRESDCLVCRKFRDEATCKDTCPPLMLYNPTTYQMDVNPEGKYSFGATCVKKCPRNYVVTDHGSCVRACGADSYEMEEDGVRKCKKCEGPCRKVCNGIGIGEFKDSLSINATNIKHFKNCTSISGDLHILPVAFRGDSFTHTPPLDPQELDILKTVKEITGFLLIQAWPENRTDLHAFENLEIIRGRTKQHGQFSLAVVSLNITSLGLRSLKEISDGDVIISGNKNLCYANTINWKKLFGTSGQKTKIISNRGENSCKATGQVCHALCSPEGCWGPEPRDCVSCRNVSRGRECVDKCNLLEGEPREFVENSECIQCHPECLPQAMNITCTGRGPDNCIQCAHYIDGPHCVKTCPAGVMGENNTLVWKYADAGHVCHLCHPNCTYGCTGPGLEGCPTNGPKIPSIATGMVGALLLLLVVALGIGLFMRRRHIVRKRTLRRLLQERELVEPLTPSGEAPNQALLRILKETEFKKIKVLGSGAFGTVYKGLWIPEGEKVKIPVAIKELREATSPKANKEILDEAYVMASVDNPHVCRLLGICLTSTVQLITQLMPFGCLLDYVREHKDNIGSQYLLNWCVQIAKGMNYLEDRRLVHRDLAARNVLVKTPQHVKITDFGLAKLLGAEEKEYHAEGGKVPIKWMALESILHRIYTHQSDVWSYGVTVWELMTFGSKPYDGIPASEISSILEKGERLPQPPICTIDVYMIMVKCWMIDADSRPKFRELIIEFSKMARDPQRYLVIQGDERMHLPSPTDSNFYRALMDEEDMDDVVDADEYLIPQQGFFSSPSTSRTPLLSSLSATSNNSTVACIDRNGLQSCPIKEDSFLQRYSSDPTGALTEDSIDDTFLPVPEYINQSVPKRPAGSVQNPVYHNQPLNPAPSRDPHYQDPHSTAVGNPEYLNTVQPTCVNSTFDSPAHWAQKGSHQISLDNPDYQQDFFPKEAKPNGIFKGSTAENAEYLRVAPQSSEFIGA
T1 sequence (P12931 2-536 limits assumed): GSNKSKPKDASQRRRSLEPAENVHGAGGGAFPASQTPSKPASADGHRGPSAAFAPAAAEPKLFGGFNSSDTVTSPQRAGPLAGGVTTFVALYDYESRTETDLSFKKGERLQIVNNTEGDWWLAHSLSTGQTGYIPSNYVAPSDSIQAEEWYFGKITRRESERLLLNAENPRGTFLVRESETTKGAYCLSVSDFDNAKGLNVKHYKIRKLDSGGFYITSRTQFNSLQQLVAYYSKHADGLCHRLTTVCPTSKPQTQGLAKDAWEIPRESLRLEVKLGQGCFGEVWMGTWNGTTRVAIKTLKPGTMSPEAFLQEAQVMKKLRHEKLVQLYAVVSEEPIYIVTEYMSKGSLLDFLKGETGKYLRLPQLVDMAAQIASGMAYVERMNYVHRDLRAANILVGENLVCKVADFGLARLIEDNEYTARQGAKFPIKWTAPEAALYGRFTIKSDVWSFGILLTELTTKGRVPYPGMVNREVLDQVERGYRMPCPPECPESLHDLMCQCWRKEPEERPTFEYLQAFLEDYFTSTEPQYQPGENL
Chain of MAP kinase-activated protein kinase 2 (Homo sapiens) (P49137 whole entry, looked up): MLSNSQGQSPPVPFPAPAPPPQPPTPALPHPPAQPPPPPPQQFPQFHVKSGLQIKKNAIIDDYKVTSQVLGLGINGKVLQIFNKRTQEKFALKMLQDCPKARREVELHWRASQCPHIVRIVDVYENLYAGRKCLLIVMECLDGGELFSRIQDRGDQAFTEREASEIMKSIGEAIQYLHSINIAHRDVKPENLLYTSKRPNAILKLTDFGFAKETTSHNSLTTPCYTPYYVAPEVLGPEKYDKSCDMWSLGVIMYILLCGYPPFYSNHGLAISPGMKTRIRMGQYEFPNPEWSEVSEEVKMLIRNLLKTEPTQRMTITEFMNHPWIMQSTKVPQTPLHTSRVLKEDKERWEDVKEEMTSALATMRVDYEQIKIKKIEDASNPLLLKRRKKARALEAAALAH

Consider `CC(C)(C)Nc1c(C#N)cnc2ccc(NCc3cccc(C#N)c3)cc12`, for which the pIC50 in series [1] is 5.77.
On the same count and under the same terms, the result for `N#Cc1cnc2ccc(NCCN3CCOCC3)cc2c1Nc1ccc(F)c(Cl)c1` reads 6.00; that for `CC(C)(C)Nc1cc2c(Nc3ccc(F)c(Cl)c3)c(C#N)cnc2cn1`, < 4.40.
The same measure, in the same setting: the result for `N#Cc1cnc2ccc(NCc3cccc[n+]3[O-])cc2c1NC1CCCC1` reads 5.89; that for `N#Cc1cnc2cnc(NC3CCCC3)cc2c1Nc1ccc(F)c(Cl)c1`, 5.12.
Still for that read-out and setting: the result for `N#Cc1cnc2cnc(NCCN3CCOCC3)cc2c1Nc1cccc(I)c1` reads 5.15.
Take `CC(C)(C)Nc1c(C#N)cnc2ccc(NCc3cccc[n+]3[O-])cc12`: the pIC50 in [1] is 5.89.
In the case of `N#Cc1cnc2cnc(NCc3cccnc3)cc2c1NC1CCCCCC1`, the pIC50 is 6.80 in series [1]; < 4.70 in series [2]; 6.30 in series [3]; 5.35 in series [4]; < 4.40 in [8]; 4.42 in series [9]. For the same compound, the pIC50 in series [12] and in series [14] was < 4.40 throughout. The inhibition in vivo at 10 mg/kg in [5] turned out to be 86%. The compound also gave a clearance in [6] of 30 mL/min/kg. This compound also had a bioavailability in series [7] of 14%. Moreover, the result in series [10], in series [11] and in series [15] was inactive. Moreover, the IC50 in series [13] was > 40000 nM.
On to `N#Cc1cnc2ccc(NCc3ccc(S(N)(=O)=O)cc3)cc2c1NC1CCCC1`, for which the pIC50 in series [1] was 5.14.
On the same count and under the same terms, the result for `N#Cc1cnc2ccc(NCCN3CCOCC3)cc2c1Nc1ccc(Oc2ccccc2)cc1` reads 6.60.
Take `N#Cc1cnc2cnc(NCc3cccnc3)cc2c1Nc1ccc(F)c(Cl)c1`: the figures for the pIC50 in series [1], in series [3] and in series [4] were 7.30, 5.96 and < 4.70, respectively.
Turning to `N#Cc1cnc2ccc(NCc3cccnc3)cc2c1Nc1ccc(F)c(Cl)c1`, the pIC50 in [1] was 7.74.
Still for that read-out and setting: the result for `N#Cc1cnc2cnc(Nc3ccc(F)c(Cl)c3)cc2c1NC1CCCC1` reads 5.10; that for `C[C@@H](Nc1cc2c(Nc3ccc(F)c(Cl)c3)c(C#N)cnc2cn1)c1ccccc1`, 7.30.
Same read-out and setting: the result for `C[C@H](Nc1cc2c(NC3CCCCCC3)c(C#N)cnc2cn1)c1ccccc1` reads 6.04; that for `N#Cc1cnc2cnc(NCCN3CCOCC3)cc2c1Nc1ccc(F)cc1`, 4.97.
On the same count and under the same terms, the result for `N#Cc1cnc2cnc(NCCN3CCOCC3)cc2c1Nc1ccc(F)c(F)c1` reads 5.44.
`N#Cc1cnc2cnc(NCc3cccnc3)cc2c1NC1CCCCC1`: the pIC50 was 6.33 in series [1], < 4.40 in series [2], 6.30 in [3] and 5.33 in [4].
Take `Cn1ccnc1CNc1ccc2ncc(C#N)c(NC3CCCC3)c2c1`: in series [1], the negative logarithm of the IC50 (pIC50) was 5.52.
Same read-out and setting: the result for `Cn1ccnc1CNc1ccc2ncc(C#N)c(NC(C)(C)C)c2c1` reads 5.52; that for `N#Cc1cnc2ccc(NCCN3CCOCC3)cc2c1NC1CCCC1`, 4.71.
With `N#Cc1cnc2cnc(NCc3cccnc3)cc2c1NC1CC1`, the figures for the pIC50 in series [1] and in series [2] were 5.55 and < 4.40, respectively.
On to `CS(=O)(=O)c1cccc(CNc2ccc3ncc(C#N)c(NC4CCCC4)c3c2)c1`, for which the pIC50 in series [1] is 5.54.
On the same count and under the same terms, the result for `N#Cc1cnc2ccc(NCc3cccnc3)cc2c1NC1CCCC1` reads 5.62.
`N#Cc1cnc2cnc(NCc3cccnc3)cc2c1Nc1ccccc1`: the pIC50 in [1] is 6.40; in [2], > 5.30; in series [3], 5.96; in series [4] it was 4.70.
Turning to `N#Cc1cnc2cnc(NCCN3CCOCC3)cc2c1Nc1cccc(Oc2ccccc2)c1`, the pIC50 in [1] was 4.94.
On the same count and under the same terms, the result for `N#Cc1cnc2ccc(NCc3cccnc3)cc2c1NC1CCCCCC1` reads 5.59; that for `N#Cc1cccc(CNc2ccc3ncc(C#N)c(NC4CCCC4)c3c2)c1`, 5.66; that for `N#Cc1cnc2cnc(NCCN3CCOCC3)cc2c1Nc1ccc([N+](=O)[O-])cc1`, 5.15.
Still for that read-out and setting: the result for `N#Cc1cnc2cnc(NCCN3CCOCC3)cc2c1Nc1ccc(Nc2ccccc2)cc1` reads 5.12; that for `N#Cc1ccccc1CNc1ccc2ncc(C#N)c(NC3CCCC3)c2c1`, 5.77.
For `C#CC(C)(C)Nc1c(C#N)cnc2cnc(NCc3cccnc3)cc12`, the results for the pIC50 in series [1] and in [3] were 6.57 and 5.70, respectively. Besides, in series [4], the result was inactive.
With `CC(C)(C)Nc1c(C#N)cnc2ccc(NCc3cccc(S(C)(=O)=O)c3)cc12`, the pIC50 in series [1] was 5.54.
The same measure, in the same setting: the result for `N#Cc1cnc2cnc(NCCN3CCOCC3)cc2c1Nc1cccc(C(N)=O)c1` reads < 5.00.
Still for that read-out and setting: the result for `CC(C)(C)Nc1c(C#N)cnc2ccc(NCc3ccc(S(N)(=O)=O)cc3)cc12` reads 5.14; that for `CC(C)(C)Nc1c(C#N)cnc2ccc(NCc3ccn[nH]3)cc12`, 5.80.
Take `N#Cc1cnc2cnc(NCc3cccnc3)cc2c1NC1CCCC1`: the pIC50 in [1] is 6.49; in series [2] it was < 4.40; in series [3], 6.22; in series [4], 5.11. Also, in [6], the clearance amounted to 28 mL/min/kg.
Turning to `N#Cc1cnc2cnc(NCCN3CCOCC3)cc2c1Nc1cccc(C(=O)O)c1`, the pIC50 in series [1] was < 5.00.
Consider `N#Cc1cnc2ccc(NCc3ccccc3)cc2c1NC1CCCC1`, for which the pIC50 in series [1] was 4.68.
On the same count and under the same terms, the result for `N#Cc1cnc2cnc(NCc3cccnc3)cc2c1NC1CCNCC1` reads < 4.40; that for `CS(=O)(=O)Nc1cccc(Nc2c(C#N)cnc3cnc(NCCN4CCOCC4)cc23)c1`, < 5.00; that for `N#Cc1cnc2cnc(NCCN3CCOCC3)cc2c1Nc1ccc(Oc2ccccc2)cc1`, 6.42.
The same measure, in the same setting: the result for `N#Cc1cnc2cnc(NC3CCCCCC3)cc2c1Nc1ccc(F)c(Cl)c1` reads 5.28.
In the case of `N#Cc1cnc2ccc(NCc3c[nH]cn3)cc2c1Nc1ccc(F)c(Cl)c1`, the pIC50 was 6.22 in series [3], 5.62 in series [8], 5.23 in series [12] and < 5.00 in series [14]. Testing at 25 mg/kg in series [16] gave an inhibition in vivo of 71%. This compound displayed a clearance in series [6] of 97 mL/min/kg. In series [7], the bioavailability stood at 1%. The IC50 in series [17] is 30000 nM; in series [13] it was > 10000 nM; in series [19], 2110 nM. The result in [18], in [10] and in series [11] was inactive.
Consider `N#Cc1cnc2ccc(NCc3ccn[nH]3)cc2c1NC1CCCC1`, for which the pIC50 in series [1] is 5.80.
As for `C[C@H](Nc1cc2c(N(C)C3CCCCCC3)c(C#N)cnc2cn1)c1ccccc1`, the pIC50 in series [1] was < 4.40.
In the case of `CCC(C)(C)Nc1c(C#N)cnc2cnc(NCc3cccnc3)cc12`, the pIC50 in [1] is 6.44; in series [2], < 4.40; in series [3], 6.10; in [4], 5.35.
Consider `CC(C)(C)Nc1c(C#N)cnc2cnc(NCc3cccnc3)cc12`, for which the pIC50 in series [1] was 6.20; in series [2], < 4.40; in series [3], 6.22; in series [4], 5.38. Moreover, the clearance in series [6] amounted to 50 mL/min/kg.

For orientation: pIC50 means the IC50 on a negative log10 scale, so that one unit is a factor of ten. A word on the inhibition in vivo: it is how much of the control response was suppressed. The clearance is the rate of elimination divided by the concentration. A word on the bioavailability: it is dose-corrected exposure relative to a reference, in per cent. Read a high bioavailability as much systemic uptake. What is called IC50 is the point on the concentration scale where inhibition reaches its midpoint. A low value points to greater potency.
